The record followed here is ChEMBL document CHEMBL1221405, “Chlorinated iridoid glucosides from Veronica longifolia and their antioxidant activity” (J Nat Prod, 2010).

Values after ≈ are worked out from the molar mass of the structure shown.

What all share (type): functional
The test system of assay [1] is Radical scavenging activity. Nature of the assay: Antioxidant activity assessed as DPPH radical scavenging activity after 30 mins. A digest of the protocol:
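Compounds in MeOH at various concentrations were added to DPPH in MeOH (80 µg/mL). After 30 min, remaining DPPH was read by absorbance at 520 nm. Scavenging was calculated against a blank (100%) holding only DPPH and solvent.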
(The DPPH test is a chemical assay of radical scavenging.)

Assay [2] is described as follows: Antioxidant activity assessed as nitric oxide scavenging activity after 150 mins by Griess assay. A digest of the protocol:
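Serially diluted samples were mixed with an equal volume of 10 mM sodium nitroprusside in PBS and incubated under light at room temperature for 150 min. After 10 min, nitrite chromophore absorbance was read at 577 nm.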
On the technique in general: The Griess reaction detects nitrite, a stable product of nitric oxide.

Assay [3] is described as follows: Antioxidant activity assessed as superoxide radical scavenging activity by NBT method. A digest of the protocol:
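Alkaline DMSO method (modified Kunchandy and Rao). Samples in DMSO were mixed with NBT (1 mg/mL in DMSO). Alkaline DMSO (DMSO with 5 mM NaOH in water) was added to give the final mixture. Absorbance was read at 560 nm.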

For the compound `O=C1O[C@H]([C@@H](O)CO)C(O)=C1O` [ASCORBIC ACID], the values for the IC50 in assay [1], in assay [2] and in assay [3] were under 10 µg/mL, over 1000 µg/mL and 13 µg/mL (≈ 73.8 µM), respectively.

In the case of `O=C(/C=C/c1ccc(O)c(O)c1)O[C@H]1[C@@H]2C=CO[C@@H](O[C@H]3O[C@@H](CO)[C@H](O)[C@@H](O)[C@@H]3O)[C@@H]2[C@](O)(CO)[C@@H]1Cl` [LONGIFOLIOSIDE B], the IC50 – broadly, the point on the concentration scale where inhibition reaches its midpoint – was 19 µg/mL (≈ 33.9 µM) in assay [1], 285 µg/mL (≈ 508 µM) in assay [2] and 199 µg/mL (≈ 355 µM) in assay [3].

As to `O=C(O[C@H]1[C@@H]2C=CO[C@@H](O[C@H]3O[C@@H](CO)[C@H](O)[C@@H](O)[C@@H]3O)[C@@H]2[C@](O)(CO)[C@@H]1Cl)c1ccc(O)c(O)c1` [LONGIFOLIOSIDES A], the IC50 in assay [1] came to 27 µg/mL (≈ 50.5 µM); in assay [2], 149 µg/mL (≈ 279 µM); in assay [3], 92 µg/mL (≈ 172 µM).

Consider `O=c1c(O)c(-c2ccc(O)c(O)c2)oc2cc(O)cc(O)c12` [QUERCETIN], for which the figures for the IC50 in assay [1], in assay [2] and in assay [3] were under 10 µg/mL, 96 µg/mL (≈ 318 µM) and 68 µg/mL (≈ 225 µM), respectively.
